Calls of active or inactive are those of the source. No cut-off for these calls is given here.

The results in this text go back to ChEMBL document CHEMBL2406994, “Novel triple reuptake inhibitors with low risk of CAD associated liabilities: design, synthesis and biological activities of 4-[(1S)-1-(3,4-dichlorophenyl)-2-methoxyethyl]piperidine and related compounds” (Bioorg Med Chem, 2013).

The subject of series [1] is Mus musculus. Description: Antidepressant activity in orally dosed ICR mouse after 60 mins by tail suspension test. To be noted: po, 1 h, read-out: MED. It is filed as functional. An outline of the steps: (§1)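 Male 7-week-old ICR mice, n = 11/group. Drug or vehicle (distilled water) given orally at 10 mL/kg; test run 60 min later. Mice hung by the tail from a strain-gauge hook, and immobility scored from load variation over a 10 min test. Average immobility ratio (%) per group; significance by parametric Williams' test, P < .025.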

The next series has as its target hERG (KCNH2) (Homo sapiens, UniProt Q12809). The experiment in a line: Inhibition of human ERG channel at 10 uM by ionworks assay relative to control. In short, it runs like this: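 hERG current measured on IonWorks Quattro with test compound at 10 µM. Expressed as % inhibition.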
Background: In patch-clamp work, channel activity is measured electrically.

In another series the target is CYP2D6 (Homo sapiens, UniProt P10635). Description: Inhibition of CYP2D6 (unknown origin) assessed as 1'-hydroxybufuralol production at 10 uM after 20 mins by LC/MS/MS analysis relative to control. The class given is ADME. To be noted: probe bufuralol (measured as 1'-hydroxybufuralol production). An outline of the steps: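 10 µmol/L bufuralol incubated with 2 nmol/L CYP2D6 from insect cells expressing the enzyme, with 10 µmol/L test compound, for 20 min at 37 °C. 1'-hydroxybufuralol quantified by LC/MS/MS. Expressed as % inhibition.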

Series [2] deals with Sodium-dependent dopamine transporter (Homo sapiens, UniProt Q01959). The experiment in a line: Displacement of [3H]-dopamine from human DAT expressed in CHO cells by TopCounting analysis. It is filed as cell-based. An outline of the steps:
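CHO cells stably expressing human DAT, plated overnight at 3 × 10⁵ cells/mL in HEPES-buffered saline with 0.5% BSA. Compound added, then [³H]-dopamine (200 nM diluted stock) with cold dopamine. Uptake for 60 min, two PBS washes, scintillation counting. Activity relative to 100 µM nomifensine as 100%. IC50 and 95% CI from n = 2.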
Background: In a radioligand displacement assay an active substance lowers the binding of a labelled ligand.

Series [3] addresses Sodium-dependent noradrenaline transporter (Homo sapiens, UniProt P23975). Description: Displacement of [3H]-norepinephrine from human NET expressed in CHO cells by TopCounting analysis. The class given is cell-based. An outline of the steps: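 CHO cells stably expressing human NET, plated overnight at 3 × 10⁵ cells/mL in HEPES-buffered saline with 0.5% BSA. Compound added, then [³H]-norepinephrine (200 nM diluted stock). Uptake stopped at 45 min with two PBS washes, then scintillation counting. IC50 and 95% CI from n = 2.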

In series [4] the target is Sodium-dependent serotonin transporter (Homo sapiens, UniProt P31645). Description: Displacement of [3H]-hydroxytryptamine from human SERT expressed in CHO cells by TopCounting analysis. The class given is cell-based. An outline of the steps: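 CHO cells stably expressing human SERT, plated overnight at 3 × 10⁵ cells/mL in HEPES-buffered saline with 0.5% BSA. Compound added, then [³H]-5-HT (200 nM diluted stock). Uptake stopped at 20 min with two PBS washes, then scintillation counting. Activity relative to 10 µM paroxetine.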

Series [5] deals with Mus musculus. Description: Antidepressant activity in ICR mouse assessed as DA level at 10 mg/kg, po after 120 mins by microdialysis relative to control. It is filed as functional. In short, it runs like this: (§2)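 Male 6-week-old ICR mice; probe implanted stereotaxically into medial prefrontal cortex under pentobarbital, 1 day recovery. Perfusion with Ringer at 2 µL/min; after ≥120 min stabilisation, dialysate collected every 20 min. Baseline from mean of three stable samples. Drug in water given orally at 10 mL/kg; collection continued 120 min. 5-HT, NE and DA measured by HPLC with electrochemical detection.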

The test system of series [6] is Mus musculus. Description: Antidepressant activity in ICR mouse assessed as NE level at 10 mg/kg, po after 120 mins by microdialysis relative to control. The class given is functional. An outline of the steps: as §2
Series [7] concerns Mus musculus. The experiment in a line: Antidepressant activity in ICR mouse assessed as 5-HT level at 10 mg/kg, po after 120 mins by microdialysis relative to control. It is filed as functional. In short, it runs like this:
as §2

Series [8] relates to Mus musculus. Description: Ex vivo receptor occupancy of DAT in po dosed ICR mouse after 1 hr in presence of [3H]-WIN35428. It is filed as functional, organism-based. In short, it runs like this: (§3)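 Oral dosing in mice; 1 h later, frontal cortex and striatum dissected. Unwashed homogenate incubated with [³H]-citalopram (25 nM, SERT), [³H]-nisoxetine (25 nM, NET) or [³H]-WIN35428 (50 nM, DAT). Occupancy taken as percent inhibition of specific binding.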

Series [9] deals with Mus musculus. Description: Ex vivo receptor occupancy of NET in po dosed ICR mouse after 1 hr in presence of [3H]-nisoxetine. It is filed as functional, organism-based. In short, it runs like this: as §3
Series [10] has as its system Mus musculus. Description: Ex vivo receptor occupancy of SERT in po dosed ICR mouse after 1 hr in presence of [3H]-citalopram. It is filed as functional, organism-based. In short, it runs like this: as §3
The subject of series [11] is Mus musculus. Description: Antidepressant activity in ICR mouse assessed as reduction in immobility rate at 10 mg/kg, po after 60 mins by tail suspension test. It is filed as functional, organism-based. Details: dose 10 mg/kg. In short, it runs like this: as §1
Series [12] has as its system Mus musculus. Description: Antidepressant activity in po dosed ICR mouse assessed as immobility rate after 60 mins by tail suspension test. It is filed as functional, organism-based. An outline of the steps:
as §1

Chain of hERG (KCNH2) (Q12809 whole entry): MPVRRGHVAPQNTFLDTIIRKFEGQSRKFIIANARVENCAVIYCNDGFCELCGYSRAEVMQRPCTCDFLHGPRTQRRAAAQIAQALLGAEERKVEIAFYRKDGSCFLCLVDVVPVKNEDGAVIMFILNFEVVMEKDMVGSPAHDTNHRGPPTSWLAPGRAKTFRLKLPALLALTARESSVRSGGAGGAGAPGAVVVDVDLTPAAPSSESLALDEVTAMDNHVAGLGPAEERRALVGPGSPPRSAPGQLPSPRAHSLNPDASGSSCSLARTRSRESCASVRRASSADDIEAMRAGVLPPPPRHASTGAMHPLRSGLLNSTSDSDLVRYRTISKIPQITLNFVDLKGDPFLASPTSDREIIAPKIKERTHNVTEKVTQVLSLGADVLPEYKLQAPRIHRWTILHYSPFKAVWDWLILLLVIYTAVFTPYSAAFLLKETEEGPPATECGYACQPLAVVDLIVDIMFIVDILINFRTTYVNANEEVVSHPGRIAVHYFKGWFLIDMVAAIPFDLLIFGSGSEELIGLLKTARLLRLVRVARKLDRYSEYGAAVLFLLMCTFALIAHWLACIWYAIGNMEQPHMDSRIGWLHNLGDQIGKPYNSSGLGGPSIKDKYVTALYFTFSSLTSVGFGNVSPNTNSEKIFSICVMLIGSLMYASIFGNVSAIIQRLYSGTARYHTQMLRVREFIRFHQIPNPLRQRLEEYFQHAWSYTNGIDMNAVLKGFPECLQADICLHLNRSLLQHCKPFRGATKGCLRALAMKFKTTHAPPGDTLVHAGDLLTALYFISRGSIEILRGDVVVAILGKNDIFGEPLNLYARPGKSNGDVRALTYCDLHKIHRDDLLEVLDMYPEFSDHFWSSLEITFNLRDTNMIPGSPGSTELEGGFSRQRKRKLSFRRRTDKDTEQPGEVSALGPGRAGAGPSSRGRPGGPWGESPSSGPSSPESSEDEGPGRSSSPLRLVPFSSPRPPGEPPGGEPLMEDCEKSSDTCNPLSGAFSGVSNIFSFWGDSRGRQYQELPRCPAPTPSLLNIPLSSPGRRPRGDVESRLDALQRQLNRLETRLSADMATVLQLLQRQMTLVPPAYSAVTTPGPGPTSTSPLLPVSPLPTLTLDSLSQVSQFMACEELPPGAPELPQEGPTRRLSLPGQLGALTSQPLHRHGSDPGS
Chain of Sodium-dependent noradrenaline transporter (P23975 whole entry): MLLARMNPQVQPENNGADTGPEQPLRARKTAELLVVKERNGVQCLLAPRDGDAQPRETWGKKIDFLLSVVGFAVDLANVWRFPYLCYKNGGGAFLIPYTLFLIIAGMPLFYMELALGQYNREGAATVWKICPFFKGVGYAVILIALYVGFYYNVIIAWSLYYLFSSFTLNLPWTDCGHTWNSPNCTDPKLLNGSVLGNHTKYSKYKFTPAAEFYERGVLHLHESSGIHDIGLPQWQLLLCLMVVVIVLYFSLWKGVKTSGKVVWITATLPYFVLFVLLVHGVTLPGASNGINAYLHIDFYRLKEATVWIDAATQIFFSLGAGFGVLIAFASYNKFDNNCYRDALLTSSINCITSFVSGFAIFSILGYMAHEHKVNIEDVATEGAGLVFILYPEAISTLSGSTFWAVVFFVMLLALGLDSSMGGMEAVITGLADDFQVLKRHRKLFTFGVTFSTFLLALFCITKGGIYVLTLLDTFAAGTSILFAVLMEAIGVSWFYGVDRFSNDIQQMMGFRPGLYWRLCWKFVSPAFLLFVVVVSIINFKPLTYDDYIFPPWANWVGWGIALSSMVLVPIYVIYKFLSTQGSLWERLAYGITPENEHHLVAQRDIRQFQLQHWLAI
Chain of CYP2D6 (P10635 whole entry): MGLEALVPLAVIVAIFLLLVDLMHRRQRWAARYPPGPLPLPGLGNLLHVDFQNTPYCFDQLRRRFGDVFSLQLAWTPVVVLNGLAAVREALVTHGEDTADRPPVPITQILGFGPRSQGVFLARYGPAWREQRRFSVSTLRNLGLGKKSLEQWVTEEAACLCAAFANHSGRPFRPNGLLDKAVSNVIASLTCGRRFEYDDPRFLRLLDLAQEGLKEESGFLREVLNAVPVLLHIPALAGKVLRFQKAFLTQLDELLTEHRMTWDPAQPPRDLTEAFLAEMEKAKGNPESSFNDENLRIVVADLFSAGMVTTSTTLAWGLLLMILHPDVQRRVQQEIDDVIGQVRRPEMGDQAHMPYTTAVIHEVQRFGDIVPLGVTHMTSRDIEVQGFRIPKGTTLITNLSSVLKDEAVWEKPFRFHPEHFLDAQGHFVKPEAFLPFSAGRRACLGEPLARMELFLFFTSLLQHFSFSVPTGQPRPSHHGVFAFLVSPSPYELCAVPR
Chain of Sodium-dependent serotonin transporter (P31645 whole entry): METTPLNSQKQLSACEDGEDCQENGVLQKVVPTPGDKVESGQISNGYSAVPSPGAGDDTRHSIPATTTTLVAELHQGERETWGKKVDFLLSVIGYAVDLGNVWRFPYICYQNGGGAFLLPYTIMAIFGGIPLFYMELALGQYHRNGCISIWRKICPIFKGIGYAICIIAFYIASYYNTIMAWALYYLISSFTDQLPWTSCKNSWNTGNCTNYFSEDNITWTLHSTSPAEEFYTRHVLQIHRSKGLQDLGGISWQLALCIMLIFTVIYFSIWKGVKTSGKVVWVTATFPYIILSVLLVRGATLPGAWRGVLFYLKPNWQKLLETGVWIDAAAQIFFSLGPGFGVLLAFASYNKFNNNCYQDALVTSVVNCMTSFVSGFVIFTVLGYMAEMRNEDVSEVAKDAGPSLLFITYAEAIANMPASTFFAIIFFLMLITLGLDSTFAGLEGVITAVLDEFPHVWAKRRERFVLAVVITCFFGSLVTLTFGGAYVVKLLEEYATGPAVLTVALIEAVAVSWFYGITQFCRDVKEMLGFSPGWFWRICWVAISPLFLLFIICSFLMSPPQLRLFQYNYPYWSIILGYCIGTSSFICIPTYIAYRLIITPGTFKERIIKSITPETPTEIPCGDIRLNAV
Chain of Sodium-dependent dopamine transporter (Q01959 whole entry): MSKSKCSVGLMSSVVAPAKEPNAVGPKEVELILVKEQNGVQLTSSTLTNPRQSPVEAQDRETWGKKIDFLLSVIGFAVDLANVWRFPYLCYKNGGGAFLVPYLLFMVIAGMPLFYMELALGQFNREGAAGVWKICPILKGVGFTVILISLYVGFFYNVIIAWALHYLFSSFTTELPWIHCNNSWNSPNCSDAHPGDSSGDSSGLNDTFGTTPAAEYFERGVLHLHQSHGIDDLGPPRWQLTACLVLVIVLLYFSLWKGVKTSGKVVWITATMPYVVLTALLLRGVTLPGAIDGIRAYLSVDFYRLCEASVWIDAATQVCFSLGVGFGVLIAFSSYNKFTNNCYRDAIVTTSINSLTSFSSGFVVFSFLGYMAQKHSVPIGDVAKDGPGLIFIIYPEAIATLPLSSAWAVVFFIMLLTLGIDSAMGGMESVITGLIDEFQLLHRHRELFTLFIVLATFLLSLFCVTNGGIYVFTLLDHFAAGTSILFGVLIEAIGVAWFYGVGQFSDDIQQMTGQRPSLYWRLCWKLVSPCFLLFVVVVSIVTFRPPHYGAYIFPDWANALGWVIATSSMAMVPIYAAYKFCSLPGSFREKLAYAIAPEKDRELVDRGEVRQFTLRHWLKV

On to `CSCC(c1ccc(Cl)c(Cl)c1)C1CCNCC1.Cl` (racemic), for which the minimal effective dose with Mus musculus [1] was 30 mg/kg. Besides, at hERG (KCNH2), the inhibition at 10 µM amounted to 73%. On CYP2D6, the inhibition at 20 min, 10 µM stood at 32%. For the same compound, the IC50 in [2] was 79 nM; in series [3] it was 9.3 nM; in series [4], 9.1 nM.

On to `COC[C@@H](c1ccc(Cl)c(Cl)c1)C1CCNCC1.Cl`, for which the minimal effective dose in the series on Mus musculus [1] worked out at 10 mg/kg. Further, the inhibition at 10 µM against hERG (KCNH2) came to 46%. In addition, the inhibition at 20 min, 10 µM on CYP2D6 was found to be 13%. Also, the figures for the IC50 in series [2], in series [3] and in [4] were 470 nM, 21 nM and 5.7 nM, respectively.

`COC[C@H](c1ccc(Cl)c(Cl)c1)C1CCNCC1.Cl`: the Activity was 270% in the series on Mus musculus [5]; 400% with Mus musculus [6]; 180% with Mus musculus [7]; “Dose-dependent effect” in the series on Mus musculus [8]; “Dose-dependent effect” in the series on Mus musculus [9]; “Dose-dependent effect” in the series on Mus musculus [10]. In addition, in the series with Mus musculus [12], the Activity result is “Dose-dependent effect”. The result with Mus musculus [11] was Active. The minimal effective dose in the series with Mus musculus [1] came out at 10 mg/kg. Moreover, the inhibition at 10 µM against hERG (KCNH2) was 48%. In addition, the inhibition at 20 min, 10 µM at CYP2D6 turned out to be 14%. Also, the results for the IC50 in series [2], in series [3] and in series [4] were 180 nM, 15 nM and 130 nM, respectively.

Consider `COCC(c1ccc(F)c(Cl)c1)C1CCNCC1` (racemic), for which the inhibition at 10 µM against hERG (KCNH2) turned out to be 24%. At CYP2D6, the inhibition at 20 min, 10 µM was -18%. Also, the IC50 in [2] is 580 nM; in [3] it was 70 nM; in series [4] it was 32 nM.

With `COC(=O)C(c1ccc(Cl)c(Cl)c1)C1CCNCC1` (racemic), at hERG (KCNH2), the inhibition at 10 µM was determined as 56%. The inhibition at 20 min, 10 µM at CYP2D6 was found to be 13%. Also, the half-inhibitory concentration (IC50) in [2] amounted to 220 nM; in series [3], 18 nM; in series [4], 5.2 nM.

For `CC(c1ccc(Cl)c(Cl)c1)C1CCNCC1.Cl` (racemic), in the series on Mus musculus [1], the minimal effective dose was found to be 3 mg/kg. Moreover, the inhibition at 10 µM against hERG (KCNH2) was found to be 72%. Also, the inhibition at 20 min, 10 µM on CYP2D6 came to 27%. The IC50 in series [2] stood at 160 nM; in series [3], 25 nM; in [4], 12 nM.

For `OCC(c1ccc(Cl)c(Cl)c1)C1CCNCC1` (racemic), at hERG (KCNH2), the inhibition at 10 µM came to 12%. The inhibition at 20 min, 10 µM on CYP2D6 was -1.5%. Besides, the IC50 in [2] stood at 2400 nM; in series [3], 110 nM; in series [4] it was 79 nM.

As for `CCC(=O)C(c1ccc(Cl)c(Cl)c1)C1CCNCC1` (racemic), on hERG (KCNH2), the inhibition at 10 µM was determined as 51%. Also, the inhibition at 20 min, 10 µM at CYP2D6 worked out at 6.1%. Moreover, the figures for the IC50 in series [2], in series [3] and in series [4] were 100 nM, 28 nM and 18 nM, respectively.

For `COCC(c1cccc(Cl)c1)C1CCNCC1` (racemic), the inhibition at 10 µM against hERG (KCNH2) worked out at 23%. Besides, on CYP2D6, the inhibition at 20 min, 10 µM came to 2%. The IC50 in series [2] was 2600 nM; in series [3] it was 98 nM; in [4], 180 nM.

Consider `CCCC(=O)C(c1ccc(Cl)c(Cl)c1)C1CCNCC1` (racemic), for which, at hERG (KCNH2), the inhibition at 10 µM was 72%. Moreover, at CYP2D6, the inhibition at 20 min, 10 µM was found to be 20%. The figures for the IC50 in series [2], in [3] and in [4] were 26 nM, 22 nM and 37 nM, respectively.

For `CCSCC(c1ccc(Cl)c(Cl)c1)C1CCNCC1` (racemic), at hERG (KCNH2), the inhibition at 10 µM is 94%. For the same compound, the inhibition at 20 min, 10 µM at CYP2D6 turned out to be 55%. Further, the IC50 in [2] turned out to be 72 nM; in series [3], 8.7 nM; in series [4] it was 9.2 nM.

Consider `CCOC(=O)C(c1ccc(Cl)c(Cl)c1)C1CCNCC1` (racemic), for which the inhibition at 10 µM against hERG (KCNH2) stood at 110%. Besides, the inhibition at 20 min, 10 µM at CYP2D6 stood at 38%. The half-maximal inhibitory concentration (IC50) in series [2] came out at 97 nM; in [3] it was 12 nM; in series [4], 9.3 nM.

For the compound `CC(=O)C(c1ccc(Cl)c(Cl)c1)C1CCNCC1.Cl` (racemic), the minimal effective dose in the series with Mus musculus [1] was 30 mg/kg. Further, at hERG (KCNH2), the inhibition at 10 µM stood at 40%. Moreover, at CYP2D6, the inhibition at 20 min, 10 µM came out at 11%. The IC50 came to 180 nM in series [2], 44 nM in series [3] and 21 nM in series [4].

In the case of `COCC(c1ccc2ccccc2c1)C1CCNCC1` (racemic), on hERG (KCNH2), the inhibition at 10 µM is 38%. Also, the inhibition at 20 min, 10 µM on CYP2D6 stood at 22%. The results for the IC50 in series [2], in series [3] and in [4] were 1100 nM, 36 nM and 2.1 nM, respectively.

As for `CCOCC(c1ccc(Cl)c(Cl)c1)C1CCNCC1.Cl` (racemic), the minimal effective dose in the series on Mus musculus [1] came to 3 mg/kg. Moreover, on hERG (KCNH2), the inhibition at 10 µM amounted to 89%. The inhibition at 20 min, 10 µM at CYP2D6 was 44%. In addition, the concentration for half-maximal inhibition (IC50) in series [2] stood at 170 nM; in [3] it was 28 nM; in [4] it was 16 nM.

`COCC(c1ccc(Cl)c(Cl)c1)C1CCNCC1.Cl` (racemic): the minimal effective dose in the series on Mus musculus [1] is 3 mg/kg. Also, at hERG (KCNH2), the inhibition at 10 µM is 42%. Besides, at CYP2D6, the inhibition at 20 min, 10 µM was found to be 5.7%. Moreover, the half-maximal inhibitory concentration (IC50) was 190 nM in series [2], 14 nM in [3] and 11 nM in series [4].

On to `COCC(c1ccc(Cl)cc1)C1CCNCC1` (racemic), for which the inhibition at 10 µM against hERG (KCNH2) came out at 22%. On CYP2D6, the inhibition at 20 min, 10 µM is -2.8%. Moreover, the results for the half-inhibitory concentration (IC50) in series [2], in series [3] and in series [4] were 1700 nM, 130 nM and 120 nM, respectively.

Consider `CS(=O)(=O)CC(c1ccc(Cl)c(Cl)c1)C1CCNCC1` (racemic), for which the inhibition at 10 µM against hERG (KCNH2) stood at 9%. In addition, the inhibition at 20 min, 10 µM at CYP2D6 was 3.9%. The IC50 in series [2] is 2200 nM; in series [3], 200 nM; in series [4], 340 nM.

A word on the inhibition: it is the drop in the measured response relative to a control, in per cent. Usually IC50 stands for the concentration that inhibits the measured activity by half. Read a low IC50 as greater potency.
